From ChEMBL document CHEMBL3120102, “Structure-based design, synthesis and biological evaluation of novel anthra[1,2-d]imidazole-6,11-dione homologues as potential antitumor agents” (2013)

Legend:
[1] = Cytotoxicity against human H1299 cells assessed as cell viability at 100 uM after 48 hrs by MTT assay; format: functional; settings: NCI-H1299, 48 h, read-out: Activity
How it was run: (§1)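 About 2×10³ H1299 cells per well were grown for 24 h at 37 °C in 5% CO2. Compound was dissolved in DMSO immediately before use, diluted in complete medium and left on cells for 48 h. MTT was then added for 4 h at 37 °C, followed by SDS/DMF lysis buffer for 16 h at 37 °C. Absorbance was read at 550 nm.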

[2] = biological target: Telomerase reverse transcriptase (Homo sapiens) (UniProt O14746); assay: Inhibition of human tert transcriptional activity assessed as SEAP activity at 1 uM after 24 hrs by SEAP reporter assay; parameters: scale not given: the % may be the effect or the level left
Chain of Telomerase reverse transcriptase (Homo sapiens) (O14746 whole entry): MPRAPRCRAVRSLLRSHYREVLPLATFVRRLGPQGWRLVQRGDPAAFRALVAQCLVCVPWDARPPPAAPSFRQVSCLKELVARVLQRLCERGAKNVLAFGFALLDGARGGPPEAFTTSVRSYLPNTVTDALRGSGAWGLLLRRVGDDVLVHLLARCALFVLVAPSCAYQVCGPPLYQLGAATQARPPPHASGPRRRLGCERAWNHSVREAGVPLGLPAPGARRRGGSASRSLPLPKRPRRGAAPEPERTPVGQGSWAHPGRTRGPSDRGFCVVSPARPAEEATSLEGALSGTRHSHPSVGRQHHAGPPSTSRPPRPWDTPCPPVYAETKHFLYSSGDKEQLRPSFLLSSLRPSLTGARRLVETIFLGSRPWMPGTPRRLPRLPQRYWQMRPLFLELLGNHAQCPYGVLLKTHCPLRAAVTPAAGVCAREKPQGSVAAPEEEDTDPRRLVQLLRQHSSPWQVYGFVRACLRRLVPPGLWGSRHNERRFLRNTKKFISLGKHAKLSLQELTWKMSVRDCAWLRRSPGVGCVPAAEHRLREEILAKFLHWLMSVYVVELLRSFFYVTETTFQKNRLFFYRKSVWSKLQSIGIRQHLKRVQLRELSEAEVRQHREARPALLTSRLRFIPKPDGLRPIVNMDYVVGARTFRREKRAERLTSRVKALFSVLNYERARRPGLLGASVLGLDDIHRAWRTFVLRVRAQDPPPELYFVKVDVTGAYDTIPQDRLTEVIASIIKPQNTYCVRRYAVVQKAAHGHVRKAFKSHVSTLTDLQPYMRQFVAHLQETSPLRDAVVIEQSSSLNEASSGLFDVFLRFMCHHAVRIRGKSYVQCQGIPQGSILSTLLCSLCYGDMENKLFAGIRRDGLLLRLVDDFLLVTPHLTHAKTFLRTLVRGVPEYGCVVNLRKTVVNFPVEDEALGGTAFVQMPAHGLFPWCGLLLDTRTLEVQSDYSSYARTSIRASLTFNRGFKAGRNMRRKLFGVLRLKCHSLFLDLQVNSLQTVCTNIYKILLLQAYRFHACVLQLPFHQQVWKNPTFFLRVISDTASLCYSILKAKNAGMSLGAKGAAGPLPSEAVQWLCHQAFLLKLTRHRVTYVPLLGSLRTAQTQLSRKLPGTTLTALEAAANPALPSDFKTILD
How it was run: (§2)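 Reporter assay for hTERT transcriptional activity using secreted alkaline phosphatase. About 2 × 10³ cells per well were grown for 24 h at 37 °C, then given fresh medium. Buffer was added to the medium: 2 M diethanolamine, 1 mM MgCl2 and 20 mM L-homoarginine. p-Nitrophenyl phosphate was added to 12 mM final. The rate of absorbance increase was read at 405 nm.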

[3] = Cytotoxicity against human H1299 cells assessed as cell viability at 10 uM after 48 hrs by MTT assay; format: functional; settings: NCI-H1299, 48 h, read-out: Activity; how it was run: as §1
[4] = biological target: Telomerase reverse transcriptase (Homo sapiens) (UniProt O14746); assay: Inhibition of human tert transcriptional activity assessed as SEAP activity at 10 uM after 24 hrs by SEAP reporter assay; parameters: scale not given: the % may be the effect or the level left; how it was run: as §2
[5] = biological target: Telomerase reverse transcriptase (Homo sapiens) (UniProt O14746); assay: Inhibition of human tert transcriptional activity assessed as SEAP activity at 100 uM after 24 hrs by SEAP reporter assay; parameters: scale not given: the % may be the effect or the level left; how it was run: as §2
[6] = Cytotoxicity against human H1299 cells assessed as cell viability at 1 uM after 48 hrs by MTT assay; format: functional; settings: NCI-H1299, 48 h, read-out: Activity; how it was run: as §1

C#CCSc1nc2ccc3c(c2[nH]1)C(=O)c1ccccc1C3=O
viability at 100 µM [1]: 75%
Activity [2]: 94%
viability at 10 µM [3]: 96%
Activity [4]: 85%
Activity [5]: 52%
viability at 1 µM [6]: 94%

O=C1c2ccccc2C(=O)c2c1ccc1nc(SC(=O)N3CCCCC3)[nH]c21
viability at 100 µM [1]: 116%
Activity [2]: 98%
viability at 10 µM [3]: 116%
Activity [4]: 104%
Activity [5]: 81%
viability at 1 µM [6]: 97%

CCN(CC)C(=O)Sc1nc2ccc3c(c2[nH]1)C(=O)c1ccccc1C3=O
viability at 100 µM [1]: 116%
Activity [2]: 106%
viability at 10 µM [3]: 119%
Activity [4]: 104%
Activity [5]: 88%
viability at 1 µM [6]: 118%

C=CCSc1nc2ccc3c(c2[nH]1)C(=O)c1ccccc1C3=O
viability at 100 µM [1]: 79%
Activity [2]: 97%
viability at 10 µM [3]: 96%
Activity [4]: 91%
Activity [5]: 69%
viability at 1 µM [6]: 100%

COC(=O)/C=C/CSc1nc2ccc3c(c2[nH]1)C(=O)c1ccccc1C3=O
viability at 100 µM [1]: 72%
Activity [2]: 88%
viability at 10 µM [3]: 75%
Activity [4]: 87%
Activity [5]: 64%
viability at 1 µM [6]: 98%

O=C1c2ccccc2C(=O)c2c1ccc1nc(SCCCCCCCl)[nH]c21
viability at 100 µM [1]: 88%
Activity [2]: 105%
viability at 10 µM [3]: 85%
Activity [4]: 98%
Activity [5]: 53%
viability at 1 µM [6]: 83%

O=C1c2ccccc2C(=O)c2c1ccc1nc(SCCN3CCOCC3)[nH]c21
viability at 100 µM [1]: 73%
Activity [2]: 119%
viability at 10 µM [3]: 127%
Activity [4]: 105%
Activity [5]: 36%
viability at 1 µM [6]: 106%

O=C1c2ccccc2C(=O)c2c1ccc1nc(SC(=O)N3CCOCC3)[nH]c21
viability at 100 µM [1]: 90%
Activity [2]: 93%
viability at 10 µM [3]: 94%
Activity [4]: 87%
Activity [5]: 71%
viability at 1 µM [6]: 89%

CCN(CC)C(=O)CSc1nc2ccc3c(c2[nH]1)C(=O)c1ccccc1C3=O
viability at 100 µM [1]: 54%
Activity [2]: 96%
viability at 10 µM [3]: 90%
Activity [4]: 93%
Activity [5]: 49%
viability at 1 µM [6]: 97%

Cc1cc(C(=O)Sc2nc3ccc4c(c3[nH]2)C(=O)c2ccccc2C4=O)c(C)o1
viability at 100 µM [1]: 95%
Activity [2]: 104%
viability at 10 µM [3]: 91%
Activity [4]: 100%
Activity [5]: 89%
viability at 1 µM [6]: 95%

CCCN(CCC)C(=O)CSc1nc2ccc3c(c2[nH]1)C(=O)c1ccccc1C3=O
viability at 100 µM [1]: 93%
Activity [2]: 94%
viability at 10 µM [3]: 86%
Activity [4]: 91%
Activity [5]: 85%
viability at 1 µM [6]: 95%

CCN(CC)C(=O)CCSc1nc2ccc3c(c2[nH]1)C(=O)c1ccccc1C3=O
viability at 100 µM [1]: 44%
Activity [2]: 97%
viability at 10 µM [3]: 77%
Activity [4]: 98%
Activity [5]: 64%
viability at 1 µM [6]: 94%

O=C(Sc1nc2ccc3c(c2[nH]1)C(=O)c1ccccc1C3=O)c1cc(C(F)(F)F)ccc1C(F)(F)F
viability at 100 µM [1]: 79%
Activity [2]: 102%
viability at 10 µM [3]: 100%
Activity [4]: 96%
Activity [5]: 75%
viability at 1 µM [6]: 95%

O=C1c2ccccc2C(=O)c2c1ccc1nc(SCCCN3CCCCC3)[nH]c21
viability at 100 µM [1]: 38%
Activity [2]: 85%
viability at 10 µM [3]: 70%
Activity [4]: 50%
Activity [5]: 8%
viability at 1 µM [6]: 71%

Cc1ccccc1CSc1nc2ccc3c(c2[nH]1)C(=O)c1ccccc1C3=O
viability at 100 µM [1]: 76%
Activity [2]: 88%
viability at 10 µM [3]: 81%
Activity [4]: 83%
Activity [5]: 29%
viability at 1 µM [6]: 88%

COc1cccc2c1C(=O)c1c(O)c3c(c(O)c1C2=O)C[C@@](O)(C(=O)CO)C[C@@H]3O[C@H]1C[C@H](N)[C@H](O)[C@H](C)O1 [DOXORUBICIN]
viability at 100 µM [1]: 0%
Activity [2]: 34%
viability at 10 µM [3]: 0%
Activity [4]: 14%
Activity [5]: 5%
viability at 1 µM [6]: 17%

O=C1c2ccccc2C(=O)c2c1ccc1nc(SCCC(=O)N3CCCC3)[nH]c21
viability at 100 µM [1]: 57%
Activity [2]: 87%
viability at 10 µM [3]: 110%
Activity [4]: 90%
Activity [5]: 67%
viability at 1 µM [6]: 107%

O=C(CCc1ccccc1)Sc1nc2ccc3c(c2[nH]1)C(=O)c1ccccc1C3=O
viability at 100 µM [1]: 69%
Activity [2]: 97%
viability at 10 µM [3]: 93%
Activity [4]: 95%
Activity [5]: 81%
viability at 1 µM [6]: 95%

O=C1c2ccccc2C(=O)c2c1ccc1nc(SCCN3CCCCC3)[nH]c21
viability at 100 µM [1]: 30%
Activity [2]: 111%
viability at 10 µM [3]: 79%
Activity [4]: 100%
Activity [5]: 14%
viability at 1 µM [6]: 86%

COC(=O)CCCSc1nc2ccc3c(c2[nH]1)C(=O)c1ccccc1C3=O
viability at 100 µM [1]: 57%
Activity [2]: 88%
viability at 10 µM [3]: 83%
Activity [4]: 83%
Activity [5]: 61%
viability at 1 µM [6]: 83%

O=C1c2ccccc2C(=O)c2c1ccc1nc(SCCCCCBr)[nH]c21
viability at 100 µM [1]: 37%
Activity [2]: 92%
viability at 10 µM [3]: 82%
Activity [4]: 58%
Activity [5]: 41%
viability at 1 µM [6]: 84%

O=C1c2ccccc2C(=O)c2c1ccc1nc(SCC(=O)N3CCCC3)[nH]c21
viability at 100 µM [1]: 62%
Activity [2]: 100%
viability at 10 µM [3]: 102%
Activity [4]: 100%
Activity [5]: 64%
viability at 1 µM [6]: 89%

O=C(Sc1nc2ccc3c(c2[nH]1)C(=O)c1ccccc1C3=O)c1ccccc1[N+](=O)[O-]
viability at 100 µM [1]: 76%
Activity [2]: 98%
viability at 10 µM [3]: 78%
Activity [4]: 92%
Activity [5]: 81%
viability at 1 µM [6]: 80%

Nc1ccc2c(c1N)C(=O)c1ccccc1C2=O
viability at 100 µM [1]: 39%
viability at 10 µM [3]: 95%
Activity [4]: 77%
viability at 1 µM [6]: 105%

O=C1c2ccccc2C(=O)c2c1ccc1nc(SC(=O)N3CCCC3)[nH]c21
viability at 100 µM [1]: 124%
Activity [2]: 96%
viability at 10 µM [3]: 117%
Activity [4]: 105%
Activity [5]: 95%
viability at 1 µM [6]: 110%

CN1CCN(C(=O)Sc2nc3ccc4c(c3[nH]2)C(=O)c2ccccc2C4=O)CC1
viability at 100 µM [1]: 71%
Activity [2]: 89%
viability at 10 µM [3]: 120%
Activity [4]: 99%
Activity [5]: 38%
viability at 1 µM [6]: 102%

O=C1c2c(O)ccc(O)c2C(=O)c2c(NCCNCCO)ccc(NCCNCCO)c21 [MITOXANTRONE]
viability at 100 µM [1]: 0%
Activity [2]: 21%
viability at 10 µM [3]: 0%
Activity [4]: 10%
Activity [5]: 7%
viability at 1 µM [6]: 24%

CCCCSc1nc2ccc3c(c2[nH]1)C(=O)c1ccccc1C3=O
viability at 100 µM [1]: 77%
Activity [2]: 111%
viability at 10 µM [3]: 135%
Activity [4]: 105%
Activity [5]: 53%
viability at 1 µM [6]: 82%
